# Reference: ChEMBL document CHEMBL5724801, “EUbOPEN Chemogenomics Library - Multiplex” (2024)
# “And” between values parts separate entries of the source, which are not always exact repeats. Equal entries are not always repeated.
# Tested on: HEK-293T
# Test: Multiplex assay against HEK293T
# Assay type: toxicity, cell-based
# Conditions: human
# Outline: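 Phenotypes for tubulin, mitochondrial mass and membrane permeability are expressed as per cents of healthy-nucleus cells. Cells were stained live at seeding with Hoechst33342, BioTracker Green Microtubule Cytoskeleton Dye, MitoTracker Red and Annexin V Alexa Fluor 680, then imaged after compound addition on a CQ1 microscope at 37°C and 5% CO2. Machine-learning gating in CellPathfinder separated Hoechst high-intensity objects from normal cells, divided normal cells by nuclear state (healthy, pyknosed, fragmented) and divided pyknosed cells into mitotic or apoptotic.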
# [1] = 12 h, 1 µM, compound concentration 1 uM
# [2] = 12 h, 10 µM, compound concentration 10 uM
# [3] = 24 h, 1 µM, compound concentration 1 uM
# [4] = 24 h, 10 µM, compound concentration 10 uM
# [5] = 48 h, 1 µM, compound concentration 1 uM
# [6] = 48 h, 10 µM, compound concentration 10 uM
smiles,measurement,setting,value
CC1(COc2ccc3c(c2)ncn3-c2ccc3cccc(N4CCC(N)CC4)c3n2)COC1 [CRENOLANIB],Population Apoptotic (%),[1],58% and 34%
same,Population Fragmented Nuclei (%),[1],14% and 10%
same,Population Healthy Nuclei (%),[1],79% and 80%
same,Population Hoechst High Intensity Objects (%),[1],3% and 6%
same,Population Membrane Permeable-Phenotype (%),[1],2% and 1%
same,Population Mitochondria Different-Phenotype (%),[1],23% and 51%
same,Population Mitotic Cells (%),[1],41% and 65%
same,Population Normal (%),[1],96% and 93%
same,Population Pyknosed Nuclei (%),[1],6% and 8%
same,Population Tubulin-Different-Phenotype (%),[1],46% and 51%
same,Total Cell Count,[1],412 and 332
same,Population Apoptotic (%),[2],69% and 55%
same,Population Fragmented Nuclei (%),[2],67% and 64%
same,Population Healthy Nuclei (%),[2],13% and 17%
same,Population Hoechst High Intensity Objects (%),[2],67% and 69%
same,Population Membrane Permeable-Phenotype (%),[2],0%
same,Population Mitochondria Different-Phenotype (%),[2],84% and 90%
same,Population Mitotic Cells (%),[2],30% and 45%
same,Population Normal (%),[2],32% and 30%
same,Population Pyknosed Nuclei (%),[2],18% and 17%
same,Population Tubulin-Different-Phenotype (%),[2],68% and 50%
same,Total Cell Count,[2],423 and 376
same,Population Apoptotic (%),[3],29% and 45%
same,Population Fragmented Nuclei (%),[3],20% and 15%
same,Population Healthy Nuclei (%),[3],66% and 73%
same,Population Hoechst High Intensity Objects (%),[3],2% and 6%
same,Population Membrane Permeable-Phenotype (%),[3],2% and 1%
same,Population Mitochondria Different-Phenotype (%),[3],22% and 33%
same,Population Mitotic Cells (%),[3],70% and 54%
same,Population Normal (%),[3],97% and 93%
same,Population Pyknosed Nuclei (%),[3],12% and 11%
same,Population Tubulin-Different-Phenotype (%),[3],23% and 35%
same,Total Cell Count,[3],547 and 415
same,Population Apoptotic (%),[4],72%
same,Population Fragmented Nuclei (%),[4],60% and 69%
same,Population Healthy Nuclei (%),[4],16% and 15%
same,Population Hoechst High Intensity Objects (%),[4],56% and 63%
same,Population Membrane Permeable-Phenotype (%),[4],0%
same,Population Mitochondria Different-Phenotype (%),[4],89% and 94%
same,Population Mitotic Cells (%),[4],27%
same,Population Normal (%),[4],43% and 36%
same,Population Pyknosed Nuclei (%),[4],23% and 14%
same,Population Tubulin-Different-Phenotype (%),[4],92% and 73%
same,Total Cell Count,[4],394 and 334
same,Population Apoptotic (%),[5],29% and 47%
same,Population Fragmented Nuclei (%),[5],19% and 23%
same,Population Healthy Nuclei (%),[5],72% and 70%
same,Population Hoechst High Intensity Objects (%),[5],1%
same,Population Membrane Permeable-Phenotype (%),[5],1%
same,Population Mitochondria Different-Phenotype (%),[5],17% and 21%
same,Population Mitotic Cells (%),[5],70% and 52%
same,Population Normal (%),[5],98%
same,Population Pyknosed Nuclei (%),[5],7% and 6%
same,Population Tubulin-Different-Phenotype (%),[5],10% and 14%
same,Total Cell Count,[5],844 and 639
same,Population Apoptotic (%),[6],86% and 84%
same,Population Fragmented Nuclei (%),[6],51% and 47%
same,Population Healthy Nuclei (%),[6],17% and 22%
same,Population Hoechst High Intensity Objects (%),[6],41% and 49%
same,Population Membrane Permeable-Phenotype (%),[6],0%
same,Population Mitochondria Different-Phenotype (%),[6],97% and 96%
same,Population Mitotic Cells (%),[6],13% and 15%
same,Population Normal (%),[6],59% and 50%
same,Population Pyknosed Nuclei (%),[6],30%
same,Population Tubulin-Different-Phenotype (%),[6],95% and 96%
same,Total Cell Count,[6],400 and 298
